From PubChem
HMGR II inh – blocks class II HMG-CoA reductase of Enterococcus faecalis; purified E. faecalis HMGR, NADPH absorbance 340 nm kinetic; inhibition, % at 10 µM; 190,000 compounds, 0.41% hits; AID 1066;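 active = inhibition above a set limit, the median over all tested compounds plus 3 SD, cut at about 9.5% in these data; inconclusive = no clear call, values can overlap the other calls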;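 also: enzyme runs in reverse so mevalonate oxidation gives rising NADPH absorbance; 0% = complete reaction with DMSO and 100% = background rate lacking mevalonate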
Wee1 degr inh – inhibitors of human Wee1 degradation; P30291; HeLa Luc-Wee1K328M stability, luciferase luminescence; 100% = proteasome inhibitor MG132 effect; reporter increase, % at 5 µM; 220,000 compounds, 1.2% hits; AID 1321;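 active = activation above the mean of all tested compounds plus 3 SD, set per screening run, cut at about 8.8% in these data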;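 also: cells exposed to compound for 20 h before luminescence read; 0% = DMSO alone and 100% = MG132 at 30 µM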
Runt-CBFb FRET – blocks binding of human RUNX1 Runt domain to CBFb | Cerulean-Runt/Venus-CBFb FRET ratio 530/480, 1 h | inhibition, % at 20 µM | AID 1496 | 220,000 compounds, 0.46% hits;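 active = inhibition over about 50% at 20 µM in the single-dose screen, limit read from the data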;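 also: 0% = DMSO wells and 100% = excess unlabeled CBFb competitor control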
Target sequence (Q01196 whole entry, looked up, the tested form may be a part): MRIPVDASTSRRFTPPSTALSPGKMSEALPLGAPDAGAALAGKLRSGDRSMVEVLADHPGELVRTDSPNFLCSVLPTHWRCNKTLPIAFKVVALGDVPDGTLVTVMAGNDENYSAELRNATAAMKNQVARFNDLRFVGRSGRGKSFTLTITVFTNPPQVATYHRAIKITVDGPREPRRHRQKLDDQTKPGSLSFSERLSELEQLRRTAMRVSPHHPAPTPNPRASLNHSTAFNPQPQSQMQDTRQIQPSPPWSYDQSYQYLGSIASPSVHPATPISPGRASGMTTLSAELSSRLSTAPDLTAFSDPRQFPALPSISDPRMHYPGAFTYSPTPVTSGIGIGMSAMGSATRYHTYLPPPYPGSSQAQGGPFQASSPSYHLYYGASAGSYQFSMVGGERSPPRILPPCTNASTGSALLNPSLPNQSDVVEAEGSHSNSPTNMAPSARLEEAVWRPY
Target sequence (Q13951 whole entry, looked up, the tested form may be a part): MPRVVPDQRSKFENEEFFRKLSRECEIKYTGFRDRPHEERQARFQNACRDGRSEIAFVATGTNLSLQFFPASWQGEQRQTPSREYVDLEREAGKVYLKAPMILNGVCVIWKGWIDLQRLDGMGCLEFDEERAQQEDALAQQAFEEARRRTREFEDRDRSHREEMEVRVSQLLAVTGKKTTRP
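test system = Cerulean-Runt domain fusion protein, energy donor | probe or stimulus = Venus-CBFb binding partner, 100 nM | incubation = two 1 h room-temperature incubations shielded from light | detection = fluorescence energy transfer, 422 nm excitation, 530/480 nm emission | measure = loss of energy transfer signal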
Runt-SMMHC FRET – Runt domain-CBFb-SMMHC interaction inhibition; Q01196+Q13951; Cerulean-Runt/Venus-CBFb-SMMHC FRET ratio 530/480, 1 h; inhibition, % at 20 µM; 220,000 compounds, 0.74% hits;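 active = mean inhibition across duplicate retests at 20 µM reaching about 50%, limit read from the data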;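 also: 0% = DMSO wells and 100% = wells with excess untagged CBFb-SMMHC; inhibitors lower the FRET ratio by blocking Runt binding to CBFb-SMMHC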
PHOSPHO1 inh – PHOSPHO1 (human) inhibition | Q8TCT1 | recombinant PHOSPHO1, absorbance phosphatase assay | inhibition, % at 13.3 µM | 290,000 compounds, 1.1% hits | AID 1565; in the data active = inhibition above about 60%
RanGTP-Impb inh – disruptors of Ran-importin-beta complex formation – biochemical, FRET, CFP-Ran, YFP-importin-beta, homogeneous, primary screen. cell-free CFP-Ran/YFP-importin-beta FRET ratio. inhibition, % (concentration not given with the values). 300,000 compounds, 1.1% hits. AID 2216;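 active = more than half of the replicate wells show a fall in the fluorescence ratio signal beyond about 16%, limit read from the data, passing the limit was not always enough; inconclusive = exactly half of the replicate wells pass the set limit; inactive = fewer than half of replicates pass the limit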;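 also: 0% = DMSO wells and 100% = Ran loaded with GDP instead of GTP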
Starred values were filed as active, the others as inactive; ? = inconclusive; . = no result given. Compounds with a hit are over-represented: about 3.4% of the library has one in this group of screens.

SMILES | HMGR II inh | Wee1 degr inh | Runt-CBFb FRET | Runt-SMMHC FRET | PHOSPHO1 inh | RanGTP-Impb inh
O=C(Nc1ccc2c(c1)OCO2)c1noc2c1CCCCC2 | -18 | 10* | 3 | 1 | -10 | ?
NS(=O)(=O)c1ccc(Sc2ccc3c(c2)CCC3)nc1 | . | . | . | . | -22 | 2
Cc1nnc(SCC(=O)NC2CCS(=O)(=O)C2)n1Cc1ccccc1 (stereo unspecified) | 0 | -1 | 23 | -1 | 58 | ?
COc1ccc(OC)c(C2C3CN(C(C)C)CC=C3C(C#N)=C(N)C2(C#N)C#N)c1 (stereo unspecified) | 0 | 0 | 42 | 79* | 16 | 31*
CCC(=O)Nc1c(S(=O)(=O)c2ccccc2)c2nc3ccccc3nc2n1C(C)c1ccccc1 (stereo unspecified) | -3 | -2 | 29 | 76* | 5 | 4
CC(C)(C)c1ccc(C2=CC(c3ccccc3F)n3ncnc3N2)cc1 (stereo unspecified) | . | . | . | . | . | 25*
COc1ccc(N2CCN(C(=O)CN(C3CCCCC3)S(C)(=O)=O)CC2)cc1 | 4 | 9.1* | 2 | 1 | 29 | 5
O=C(N/N=C/c1ccc([N+](=O)[O-])o1)c1ccccc1NS(=O)(=O)c1cccs1 | . | -1 | 1 | -2 | 18 | ?
Cc1ccc(CNC(=O)c2cc3c(=O)n4ccccc4nc3n(CC3CCCO3)c2=N)cc1 (stereo unspecified) | -6 | 3 | 18 | 63* | 10 | -10
COc1ccc(OC)c(CN2CCN(Cc3cc(=O)oc4cc(O)ccc34)CC2)c1 | . | . | . | . | 10 | 61*
Cc1cc(C)nc(NC(=O)/C=C/c2ccc3c(c2)OCO3)c1 | -5 | 8.9* | -6 | 3 | 9 | -2
Nc1[nH]c(=O)nc(Nc2ccccc2)c1N=O | . | . | . | . | . | 38*
CC1CCc2c(sc(Nc3nc4c(F)cccc4s3)c2C(N)=O)C1 (stereo unspecified) | -7 | -4 | 127* | 86* | 41 | 170*
Cc1c(C(=O)O)cccc1-n1c(C)cc(C=O)c1C | -1 | 4 | 14 | 92* | -10 | 7
Cc1nn(C(=O)c2ccco2)c(C)c1Sc1ccccc1 | -6 | 2 | 53* | -2 | -9 | 6
O=C(NNC(=S)Nc1ccccc1)c1cccc(Br)c1 | -3 | -1 | 4 | 0 | 89* | -4
Cc1ccc(Oc2nc3c(C)cccn3c(=O)c2/C=C(\C#N)C(N)=O)cc1 | . | 3 | 46 | 64* | 17 | 12
CCN1CCc2c(sc(NC(=O)Cc3ccccc3)c2C(N)=O)C1 | . | . | . | . | 28 | 155*
COC(=O)c1ccccc1NC(=O)N1CCN(C/C=C/c2ccccc2)CC1 | -1 | 10* | -2 | 0 | 14 | 0
Oc1ccc2oc3c(c2c1/C=N/n1cnnc1)CCCC3 | -4 | -2 | -7 | -5 | 7 | -3
Cc1cc(C)cc(N(CC(=O)NCc2ccc(F)cc2)C(=O)CCC(=O)Nc2ccccn2)c1 | . | . | . | . | 37 | 0
O=C(O)c1cc(N/N=C/C=C/c2ccccc2)ccc1Cl | 1 | 3 | 39 | 87* | -64 | -2
O=C(NC(C(=O)N/N=C/c1c2ccccc2cc2ccccc12)c1n[nH]c(=O)c2ccccc12)c1ccccc1 (stereo unspecified) | -5 | 3 | 1 | 8 | 33 | 97*
Cc1c(C(=O)/C=C/N(C)C)nnn1-c1ccc(F)c(Cl)c1 | . | 10* | -1 | 3 | -5 | 8
COc1ccccc1/C=N/Nc1cc(C)nc2ccc(C)cc12 | . | . | . | . | 14 | 1
SMILES | HMGR II inh | Wee1 degr inh | Runt-CBFb FRET | Runt-SMMHC FRET | PHOSPHO1 inh | RanGTP-Impb inh
COc1cc(O)c(C(CC(=O)N2CCCCC2)c2ccc(N(C)C)cc2)c(OC)c1 (stereo unspecified) | . | . | 12 | 1 | 31 | -4
CCOc1ccccc1N1CC(C(=O)Nc2ccc(S(=O)(=O)N3CCCCC3)cc2)CC1=O (stereo unspecified) | . | . | . | . | . | -4
Clc1ccc(C2=Nn3c(nnc3-c3n[nH]c4c3CCC4)SC2)cc1 | -2 | 2 | -4 | 1 | 73* | -2
CC(C)(C)N1OC2CC1c1nc3ccccc3n1C2 (stereo unspecified) | . | . | -1 | 0 | 40 | -8
O=C(NCCc1ccccc1)C1CCCN(c2ncnc3c2nc2n3CCCCC2)C1 (stereo unspecified) | . | . | . | . | 56 | 2
COc1cccc(Oc2ccc(S(=O)(=O)N3CCCC3)cc2[N+](=O)[O-])c1 | . | . | . | . | 23 | ?
CCOc1ccc(/C=N/n2cc(-c3ccccc3)[nH]c2=S)cc1 | 11* | 0 | 14 | 17 | -31 | 1
Cc1cc(C(=O)NNC(=O)COc2c(C)cc(Br)cc2C)n[nH]1 | . | . | . | . | 41 | 4
Cc1ncc([N+](=O)[O-])n1CC(=O)Nc1ccc(Br)cc1 | . | . | . | . | 19 | 1
CN1C(=O)c2cccc3c(S(=O)(=O)N(C)C)ccc1c23 | . | . | . | . | 36 | 19*
CC1=CC(C)(C)N2C(=O)C3(C(C#N)=C(N)Oc4cc(O)ccc43)c3c(C)c(C)cc1c32 (stereo unspecified) | -6 | -3 | -1 | 0 | 9 | 2
Cc1ccccc1C(=O)NNC(=S)NC(=O)COc1ccccc1 | -3 | -3 | 32 | 27 | 97* | -3
CCCNC(=O)c1ccc(COc2ccc(CCC)cc2OC)o1 | . | . | . | . | 6 | 4
Cc1ccc(CNS(=O)(=O)NCc2ccccc2)cc1 | -6 | -1 | 0 | 1 | 6 | 0
COc1ccc(OC)c(C2CC(=O)N3CN(c4ccc(C)c(Cl)c4)CSC3=C2C#N)c1 (stereo unspecified) | -6 | -3 | 25 | 31 | 79* | -30
CCCn1nnnc1NCc1c(F)cccc1Cl | 2 | -2 | -3 | -1 | 41 | -3
CCN1CCN(CCNC(=O)c2ccc3c(c2)N(Cc2cccc(Cl)c2)C(=O)c2ccccc2S3=O)CC1 (stereo unspecified) | . | . | . | . | 41 | -2
Cc1c(-c2cccc(Cl)c2)nc2ccccc2c1C(=O)OC/C(O)=C(\C#N)c1nc2ccccc2[nH]1 | 3 | 0 | 23 | 54* | 25 | 0
CCOc1ccc(OCCC(=O)OCC(=O)c2c(N)n(C)c(=O)n(C)c2=O)cc1 | . | . | . | . | . | 2
O=C1Cc2ccccc2Sc2c(OCCN3CCCCC3)cccc21 | -4 | 2 | 3 | 5 | -12 | 2
CCCC12CN3CCN(CC(C3)/C1=N\NC(=O)c1ccccc1N)C2 | -5 | 3 | 1 | -1 | 0 | 0
N=c1c(C(=O)NCc2ccco2)cc2c(=O)n3ccccc3nc2n1Cc1ccccc1 | -4 | 1 | 19 | 58* | -51 | 117*
O=C(CCc1nnc(CCCCc2ccccc2)o1)NCCc1cccnc1 | -2 | -1 | -2 | 0 | 44 | 2
FC(F)(F)c1cccc(-n2cccc2/C=N/n2cnnc2)c1 | 0 | -1 | -3 | 4 | 94* | 4
COc1ccccc1CCNC(=O)C(=O)NCCC1CCCCN1S(=O)(=O)c1ccccc1 (stereo unspecified) | . | . | . | . | . | 37*
C=CCn1c(SCC(=O)O)nnc1-c1cccc(Cl)c1 | 1 | 1 | 1 | -2 | -10 | -1
COc1cc(OC)c(S(=O)(=O)N2CCOCC2)cc1S(=O)(=O)N1CCOCC1 | . | . | . | . | -90 | -4
